In article PMC6499389 (European journal of medicinal chemistry, 2019):
Like-named read-outs stand apart in the source and are kept apart here. Values belong to the molecule of their own block, whether it stands above or below them.

What was measured:
[1] = target: T1, hTopo I (Homo sapiens, UniProt P11387); experiment: Relaxation assay for hTopo I; format: biochemical; conditions: for fold lower activity (loss in hTopo I inhibition) than 5a: relative to 5a; for fold lower activity (loss in hTopo I inhibition) than 5a / fold lower activity (loss in hTopo I inhibition) than 217: from relaxation assay IC50; for fold lower activity (loss in hTopo I inhibition) than 217: relative to 217
T1 sequence (P11387 1-765): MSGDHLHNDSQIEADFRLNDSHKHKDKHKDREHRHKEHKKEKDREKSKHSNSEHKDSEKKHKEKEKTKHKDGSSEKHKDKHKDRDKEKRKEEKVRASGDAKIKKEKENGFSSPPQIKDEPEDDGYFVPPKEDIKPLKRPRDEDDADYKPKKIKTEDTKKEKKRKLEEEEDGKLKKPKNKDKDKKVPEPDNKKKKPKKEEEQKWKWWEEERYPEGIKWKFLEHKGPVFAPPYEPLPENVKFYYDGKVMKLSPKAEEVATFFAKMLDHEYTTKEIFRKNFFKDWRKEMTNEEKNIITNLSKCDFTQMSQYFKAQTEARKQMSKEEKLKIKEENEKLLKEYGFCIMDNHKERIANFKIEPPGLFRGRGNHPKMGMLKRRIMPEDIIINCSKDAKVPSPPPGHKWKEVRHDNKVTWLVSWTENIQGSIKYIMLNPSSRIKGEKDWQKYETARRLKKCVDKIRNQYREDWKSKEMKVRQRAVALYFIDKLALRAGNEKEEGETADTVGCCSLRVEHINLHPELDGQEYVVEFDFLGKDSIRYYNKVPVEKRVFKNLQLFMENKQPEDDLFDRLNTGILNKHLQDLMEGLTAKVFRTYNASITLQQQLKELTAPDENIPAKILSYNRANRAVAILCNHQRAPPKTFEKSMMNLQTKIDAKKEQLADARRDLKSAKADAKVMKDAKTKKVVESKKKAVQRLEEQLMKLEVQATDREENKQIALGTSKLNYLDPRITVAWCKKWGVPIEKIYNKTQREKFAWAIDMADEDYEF
How it was run: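 Supercoiled pBR322 (0.3 μg) was relaxed by 1 unit of commercial human Topo I. Buffer: 50 mM Tris-HCl pH 7.5, 100 mM NaCl, 10 mM MgCl2, 1 mM DTT, 50 μg/ml BSA, plus varied test compound concentrations. Incubation was 15 min at 37°C, stopped with 25 mM EDTA. Products ran on 1.2% agarose, 2 V/cm, 15 h, TAE, then were ethidium-stained and imaged. IC50 came from band quantification.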

[2] = system: calf thymus DNA (Ct-DNA); conditions: ref Previous studies; cited from earlier work
[3] = system: colon cancer (HT-29) xenograft; conditions: HT-29 xenograft model, mice; cited from earlier work
[4] = system: 27-bp sequence d(CCTTACGTGCATAGTCATTCATGACCG) of dsDNA; experiment: DNA binding assay; conditions: compound 25 μM
[5] = system: calf thymus DNA (Ct-DNA); experiment: DNA binding assay; conditions: several ratios of DNA to FQ

SMILES: CCn1cc(C(=O)O)c(=O)c2cc(F)c(N3CCNCC3)cc21 [Norfloxacin]
bathochromic shift upon addition of Ct-DNA [2]: an observed bathochromic shift
fluorescence quenching upon addition of Ct-DNA [2]: significant quenching

SMILES: N[C@@H]1CCN(c2cc3c(cc2F)c(=O)c(C(=O)O)cn3Cc2ccc(-c3ccccc3)cc2)C1 [117/5g, (R)-1-([1,1′-biphenyl]-4-ylmethyl)-7-(3-aminopyrrolidin-1-yl)-6-fluoro-4-oxo-1,4-dihydroquinoline-3-carboxylic acid]
fold lower activity (loss in hTopo I inhibition) than 5a [1]: 4 fold

SMILES: O=C(O)c1cn(Cc2ccc(-c3ccccc3)cc2)c2cc(N3C[C@H]4CCNC[C@H]4C3)c(F)cc2c1=O [091/5k, 1-([1,1′-biphenyl]-4-ylmethyl)-6-fluoro-7-((3aS,7aS)-hexahydro-1H-pyrrolo[3,4-c]pyridin-2(3H)-yl)-4-oxo-1,4-dihydroquinoline-3-carboxylic acid]
fold lower activity (loss in hTopo I inhibition) than 5a [1]: 4 fold
fold more active than 5f ([1]; relative to C7 N-methyl AMP analog 5f): ~3 fold

SMILES: CN[C@@H]1CCN(c2c(F)cc3c(=O)c(C(=O)O)cn(Cc4ccc(-c5ccccc5)cc4)c3c2OC)C1 [228/4e, (R)-1-([1,1′-biphenyl]-4-ylmethyl)-6-fluoro-8-methoxy-7-(3-(methylamino)pyrrolidin-1-yl)-4-oxo-1,4-dihydroquinoline-3-carboxylic acid]
fold lower activity (loss in hTopo I inhibition) than 217 [1]: about 2 fold

SMILES: COc1c(N2CC[C@@H](CN)C2)c(F)cc2c(=O)c(C(=O)O)cn(Cc3ccc4ccccc4c3)c12 [Compound 227]
inhibition of proliferation of colon cancer in vivo [3]: exhibited activity but was not as effective as 217

SMILES: CN[C@@H]1CCN(c2cc3c(cc2F)c(=O)c(C(=O)O)cn3Cc2ccc(-c3ccccc3)cc2)C1 [118/5h, (R)-1-([1,1′-biphenyl]-4-ylmethyl)-6-fluoro-7-(3-(methylamino)pyrrolidin-1-yl)-4-oxo-1,4-dihydroquinoline-3-carboxylic acid]
fold lower activity (loss in hTopo I inhibition) than 5a [1]: 2 fold

SMILES: COc1c(N2CC[C@@H](CN)C2)c(F)cc2c(=O)c(C(N)=O)cn(Cc3ccc(-c4ccccc4)cc3)c12 [251/3b, (S)-1-([1,1′-biphenyl]-4-ylmethyl)-7-(3-(aminomethyl)pyrrolidin-1-yl)-6-fluoro-8-methoxy-4-oxo-1,4-dihydroquinoline-3-carboxamide]
fold lower activity (loss in hTopo I inhibition) than 217 [1]: 3- to 7 fold

SMILES: O=C(O)c1cn(Cc2ccc(-c3ccccc3)cc2)c2cc(N3CC4CNCC4C3)c(F)cc2c1=O (stereo not drawn) [089/5l, 1-([1,1′-biphenyl]-4-ylmethyl)-6-fluoro-7-(hexahydropyrrolo[3,4-c]pyrrol-2(1H)-yl)-4-oxo-1,4-dihydroquinoline-3-carboxylic acid]
fold lower activity (loss in hTopo I inhibition) than 5a [1]: 2 fold

SMILES: CNC(=O)c1cn(Cc2ccc(-c3ccccc3)cc2)c2c(OC)c(N3CC[C@@H](CN)C3)c(F)cc2c1=O [242/3a, (S)-1-([1,1′-biphenyl]-4-ylmethyl)-7-(3-(aminomethyl)pyrrolidin-1-yl)-6-fluoro-8-methoxy-N-methyl-4-oxo-1,4-dihydroquinoline-3-carboxamide]
fold lower activity (loss in hTopo I inhibition) than 217 [1]: 3- to 7 fold

SMILES: NC[C@@H]1CCN(c2ccc3c(=O)c(C(=O)O)cn(Cc4ccc(-c5ccccc5)cc4)c3c2)C1 [086B/6a, (S)-1-([1,1′-biphenyl]-4-ylmethyl)-7-(3-(aminomethyl)pyrrolidin-1-yl)-4-oxo-1,4-dihydroquinoline-3-carboxylic acid]
fold lower activity (loss in hTopo I inhibition) than 5a [1]: ~4 fold
fold lower activity than its cognate C6-fluorine analog 7a ([1]; relative to 7a as printed): 4 fold

SMILES: COc1c(N2CC[C@@H](N)C2)c(F)cc2c(=O)c(C(=O)O)cn(Cc3ccc(-c4ccccc4)cc3)c12 [226/4d, (R)-1-([1,1′-biphenyl]-4-ylmethyl)-7-(3-aminopyrrolidin-1-yl)-6-fluoro-8-methoxy-4-oxo-1,4-dihydroquinoline-3-carboxylic acid]
fold lower activity (loss in hTopo I inhibition) than 217 [1]: more than 3 fold

Continued, in another order:

IC50 [1]: > 200 µM
SMILES: O=C(O)c1cn(Cc2ccc(-n3cccn3)cc2)c2cc(NC[C@@H]3CCNC3)c(F)cc2c1=O [298B/9e, (R)-1-(4-(1H-pyrazol-1-yl)benzyl)-6-fluoro-4-oxo-7-((pyrrolidin-3-ylmethyl)amino)-1,4-dihydroquinoline-3-carboxylic acid]

bathochromic shift upon addition of 27-bp dsDNA [4]: a bathochromic shift was not observed
SMILES: COc1c(N2CC[C@@H](CN)C2)c(F)cc2c(=O)c(C(=O)O)cn(Cc3ccc(-c4ccccc4)cc3)c12 [Compound 217]
inhibition of proliferation of colon cancer in vivo [3]: inhibited the proliferation of colon cancer in vivo as well as fluorouracil
fluorescence quenching upon addition of 27-bp dsDNA ([4]; dsDNA 0–200 μM, n=3): quenched in a concentration-dependent manner
fluorescence quenching upon addition of Ct-DNA [5]: Modest fluorescence quenching
bathochromic shift upon addition of Ct-DNA ([5]; fluoroquinolone 25 μM, Ct-DNA 0 or 400 μM): no bathochromic shift was observed

fold improvement of hTopo I inhibition compared to 9a ([1]; relative to 9a): 2 fold
SMILES: O=C(O)c1cn(Cc2ccc(-n3cccn3)cc2)c2cc(N3C[C@H]4CCNC[C@H]4C3)c(F)cc2c1=O [300B/9c, 1-(4-(1H-pyrazol-1-yl)benzyl)-6-fluoro-7-((3aS,7aS)-hexahydro-1H-pyrrolo[3,4-c]pyridin-2(3H)-yl)-4-oxo-1,4-dihydroquinoline-3-carboxylic acid]

fold lower activity (loss in hTopo I inhibition) than 217 [1]: ≥ 7 fold
SMILES: COc1c(N2CC[C@@H](CN)C2)c(F)cc2c(=O)c(C(=O)O)cn(Cc3cc(-c4ccccc4)no3)c12 [294B/7b, (S)-7-(3-(aminomethyl)pyrrolidin-1-yl)-6-fluoro-8-methoxy-4-oxo-1-((3-phenylisoxazol-5-yl)methyl)-1,4-dihydroquinoline-3-carboxylic acid]

fold lower activity (loss in hTopo I inhibition) than 217 [1]: 2 fold
SMILES: COc1c(N2CC[C@@H](CN)C2)c(F)cc2c(=O)c(C(=O)O)cn(Cc3ccc(-c4ccc(F)cc4)cc3)c12 [277/7c, (S)-7-(3-(aminomethyl)pyrrolidin-1-yl)-6-fluoro-1-((4′-fluoro-[1,1′-biphenyl]-4-yl)methyl)-8-methoxy-4-oxo-1,4-dihydroquinoline-3-carboxylic acid]

fold lower activity (loss in hTopo I inhibition) than 217 [1]: ≥ 7 fold
SMILES: COc1c(N2CC[C@@H](CN)C2)c(F)cc2c(=O)c(C(=O)O)cn(Cc3ccc(-n4cccn4)cc3)c12 [292B/7a, (S)-1-(4-(1H-pyrazol-1-yl)benzyl)-7-(3-(aminomethyl)pyrrolidin-1-yl)-6-fluoro-8-methoxy-4-oxo-1,4-dihydroquinoline-3-carboxylic acid]
